Results reported in ChEMBL document CHEMBL4706506 (Eur J Med Chem, 2020).
The source made the active and inactive calls. No cut-off for these calls is given here.

Experiments:
A549 = assay: Antiproliferative activity against human A549 cells assessed as inhibition of cell proliferation measured after 48 hrs by CCK-8 assay; format: functional, cell-based; conditions: A549, 48 h
How it was run: (§1)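 RPMI-1640 with 10% FBS, 37 °C, 5% CO2. Cells seeded at 1-3 × 10^4/well and exposed to 0.00098–64 μM (nine 4-fold steps) or 0.1% DMSO vehicle for 48 h. CCK-8 then added for 4 h; absorbance read at 450 nm. IC50 taken from dose–response curves; mean ± SD of three independent experiments.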

B16-F0 [1] = assay: Antiproliferative activity against mouse B16-F0 cells assessed as inhibition of cell proliferation measured after 48 hrs by CCK-8 assay; format: functional, cell-based; conditions: B16F0, 48 h; how it was run: as §1
MCF7 [2] = assay: Antiproliferative activity against human MCF7 cells assessed as inhibition of cell proliferation measured after 48 hrs by CCK-8 assay; format: functional, cell-based; conditions: MCF7, 48 h
HeLa = assay: Antiproliferative activity against human HeLa cells assessed as inhibition of cell proliferation measured after 48 hrs by CCK-8 assay; format: functional, cell-based; how it was run: as §1
HCT-116 = assay: Antiproliferative activity against human HCT-116 cells assessed as inhibition of cell proliferation measured after 48 hrs by CCK-8 assay; format: functional, cell-based; conditions: HCT-116, 48 h; how it was run: as §1
B16-F0 [3] = assay: Induction of microtubule destabilization in mouse B16-F0 cells assessed as short and wrapped structure at 160 nM measured after 6 hrs by DAPI staining based immunofluorescent assay relative to control; format: cell-based
[4] = Toxicity in C57/BL mouse […] with mouse B16-F0 cells assessed as liver histology at 10 to 20 mg/kg, ip measured after 16 days by H and E staining method in relative to control; format: organism-based; conditions: in vivo, 384 h, dose 10-20 mg/kg, time 16 day
[5] = Toxicity in C57/BL mouse […] with mouse B16-F0 cells assessed as body weight loss at 10 to 20 mg/kg, ip measured after 16 days in relative to control; format: organism-based; conditions: in vivo, 384 h, dose 10-20 mg/kg, time 16 day
B16-F0 [6] = assay: Antitumour activity against mouse B16-F0 cells transplanted in C57/BL mouse assessed as decrease in tumour volume at 10 mg/kg, ip measured after 16 days in relative to control; format: functional; parameters: scale not given: the % may be the effect or the level left; conditions: time 16 day
B16-F0 [7] = assay: Antitumour activity against mouse B16-F0 cells transplanted in C57/BL mouse assessed as decrease in tumour weight at 10 mg/kg, ip measured after 16 days in relative to control; format: functional; parameters: scale not given: the % may be the effect or the level left; conditions: time 16 day
B16-F0 [8] = assay: Stabilization of microtubules in mouse B16-F0 cells at 40 nM measured after 6 hrs by DAPI staining based Immunofluorescent assay relative to control; format: cell-based
How it was run: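 Fixed in 4% paraformaldehyde, permeabilized with 0.5% Triton X-100 for 15 min, goat serum blocked. Anti-tubulin antibody 2 h at 4 °C, then fluorescent secondary antibody and DAPI nuclear counterstain. Imaged by confocal microscopy.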

[9] = Metabolic stability in mouse liver microsomes assessed as half life in presence of NADPH at 0.5 uM measured after 4 hrs by LC/MS method; format: ADME, Microsome
[10] = Metabolic stability in human liver microsomes assessed as half life in presence of NADPH at 0.5 uM measured after 4 hrs by LC/MS method; format: ADME, Microsome
MCF7 [11] = assay: Induction of cell cycle arrest in human MCF7 cells assessed as accumulation of cells at G2/M phase measured after 48 hrs by FACS Calibur flow cytometry in relative to control; format: functional, cell-based
How it was run: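 MCF-7 cells plated for 24 h, then exposed to compound (5 or 10 nM; DMSO control) for 48 h. Fixed in 70% ethanol at 4 °C for 12 h, then RNase A and propidium iodide staining for 30 min. DNA content measured by flow cytometry.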

[12] = Binding affinity to pig brain tubulin at 37 degree C without preincubation; format: tissue-based, Sus scrofa
How it was run: (§2)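 Porcine brain tubulin purified by three assembly/disassembly cycles and phosphocellulose chromatography. Mixed with graded compound concentrations in PEM (100 mM PIPES, 1 mM EGTA, 1 mM MgCl2) with 1 mM GTP and 5% glycerol. Polymerization followed at 37 °C by light scattering at 340 nm; variants ran at 30 °C, or with 5 min preincubation before GTP addition. IC50 reported.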

[13] = Binding affinity to pig brain tubulin at 37 degree C preincubated for 5 mins; format: tissue-based, Sus scrofa; how it was run: as §2
[14] = Inhibition of pig brain tubulin polymerization measured by light scattering based spectrophotometer method; format: tissue-based, Sus scrofa; how it was run: as §2
[15] = Binding affinity to pig brain tubulin at 30 degree C without preincubation; format: tissue-based, Sus scrofa; how it was run: as §2

Structure (SMILES) | IC50 (A549) [nM] | IC50 (B16-F0 [1]) [nM] | IC50 (MCF7 [2]) [nM] | IC50 (HeLa) [nM] | IC50 (HCT-116) [nM] | further results
COc1cc(-c2ccnc3cc(-c4ccc(N5CCOCC5)cc4)nn23)cc(OC)c1OC | > 10000 | > 10000 | > 10000 | > 10000 | > 10000 | –
COc1cc(-c2ccnc3cc(-c4cccc(C#N)c4)nn23)cc(OC)c1OC | > 10000 | > 10000 | > 10000 | > 10000 | > 10000 | –
CCOC(=O)c1ccc(-c2cc3nccc(-c4cc(OC)c(OC)c(OC)c4)n3n2)cc1 | > 10000 | > 10000 | > 10000 | > 10000 | > 10000 | –
COc1cc(-c2ccnc3cc(-c4ccccc4)nn23)cc(OC)c1OC | 208 | 4730 | 254 | 458 | 3880 | –
COc1cc(-c2ccnc3cc(-c4ccc(N(C)C)cc4)nn23)cc(OC)c1OC | 1100 | 702 | 44 | 378 | 2050 | –
Cn1ccc2cc(-c3cc4nccc(-c5ccc(F)cc5)n4n3)ccc21 | 3520 | 4780 | 4580 | 5210 | 2160 | –
COc1ccc(-c2cc3nccc(-c4cc(OC)c(OC)c(OC)c4)n3n2)cc1 | 376 | 1400 | 125 | 373 | 404 | –
COc1cc(-c2cc3nccc(-c4cc(OC)c(OC)c(OC)c4)n3n2)cc(OC)c1OC | > 10000 | > 10000 | > 10000 | > 10000 | > 10000 | –
COc1cc(-c2ccnc3cc(-c4cn(C)c5ccccc45)nn23)cc(OC)c1OC | 1340 | 185 | 95 | 399 | 762 | –
Cc1ccc(-c2cc3nccc(-c4ccc(F)cc4)n3n2)cc1 | > 10000 | > 10000 | > 10000 | > 10000 | > 10000 | –
COc1cc(-c2ccnc3cc(-c4ccc(C(F)(F)F)cc4)nn23)cc(OC)c1OC | 2070 | 1770 | 2440 | 1840 | 1860 | –
COc1cc(-c2ccnc3cc(-c4cn(C(=O)OC(C)(C)C)c5ccccc45)nn23)cc(OC)c1OC | 2060 | 3070 | 268 | 3770 | 5720 | –
COc1cc(-c2ccnc3cc(-c4cccc(C)c4)nn23)cc(OC)c1OC | 5730 | 2220 | 1080 | 4230 | 6150 | –
COc1cc(-c2ccnc3cc(-c4ccc(F)cc4)nn23)cc(OC)c1OC | 3800 | 4540 | 1280 | 5840 | 5030 | –
COc1cc2c(c(OC)c1OC)-c1ccc(OC)c(=O)cc1[C@@H](NC(C)=O)CC2 [COLCHICINE] | 107 | 87 | 18 | 81 | 42 | Activity (B16-F0 [3]): Active
COc1cc(-c2ccnc3cc(-c4ccc(Cl)cc4)nn23)cc(OC)c1OC | 3060 | 4090 | 2320 | 1490 | 3340 | –
CCn1c2ccccc2c2cc(-c3cc4nccc(-c5cc(OC)c(OC)c(OC)c5)n4n3)ccc21 | 643 | 1800 | 242 | 160 | 1530 | –
COc1cc(-c2ccnc3cc(-c4c[nH]c5ccccc45)nn23)cc(OC)c1OC | 29 | 40 | 85 | 195 | 35 | –

Structure (SMILES) | IC50 (A549) [nM] | IC50 (B16-F0 [1]) [nM] | IC50 (MCF7 [2]) [nM] | IC50 (HeLa) [nM] | IC50 (HCT-116) [nM] | further results
COc1cc(-c2ccnc3cc(-c4ccc(C(C)(C)C)cc4)nn23)cc(OC)c1OC | > 10000 | > 10000 | > 10000 | > 10000 | > 10000 | –
COc1cc(-c2ccnc3cc(-c4cnn(C)c4)nn23)cc(OC)c1OC | 1150 | 1240 | 274 | 1830 | 2110 | –
COc1cc(-c2ccnc3cc(-c4ccc(C)c(C)c4)nn23)cc(OC)c1OC | 272 | 391 | 26 | 241 | 261 | –
COc1cc(-c2ccnc3cc(-c4ccc5cc[nH]c5c4)nn23)cc(OC)c1OC | 170 | 55 | 23 | 125 | 187 | –
C=Cc1ccc(-c2cc3nccc(-c4cc(OC)c(OC)c(OC)c4)n3n2)cc1 | 1030 | 788 | 193 | 882 | 1060 | –
COc1ccc(-c2cc3nccc(-c4cc(OC)c(OC)c(OC)c4)n3n2)cc1[N+](=O)[O-] | > 10000 | > 10000 | > 10000 | > 10000 | > 10000 | –
CC(=O)O[C@H]1C(=O)[C@@]2(C)[C@H]([C@H](OC(=O)c3ccccc3)[C@]3(O)C[C@H](OC(=O)[C@H](O)[C@@H](NC(=O)c4ccccc4)c4ccccc4)C(C)=C1C3(C)C)[C@]1(OC(C)=O)CO[C@@H]1C[C@@H]2O [PACLITAXEL] | – | 21 | – | 41 | – | Activity [4]: Non-Toxic; Activity [5]: Non-Toxic; Activity (B16-F0 [6]): 63.8%; Activity (B16-F0 [7]): 60.4%; Activity (B16-F0 [8]): Active
COc1cc(-c2ccnc3cc(-c4ccc(CO)cc4)nn23)cc(OC)c1OC | 1100 | 1090 | 1070 | 456 | 861 | –
COc1cc(-c2ccnc3cc(-c4ccc(C(C)=O)cc4)nn23)cc(OC)c1OC | 4100 | 3930 | 5230 | 1810 | 4390 | –
COc1cc(-c2ccnc3cc(-c4cn(CO)c5ccccc45)nn23)cc(OC)c1OC | 167 | 93 | 19 | 103 | 128 | –
COc1cc(C(=O)c2csc(-c3ccccc3)n2)cc(OC)c1OC | – | – | – | – | – | half-life at 0.5 µM [9]: < 5 min; half-life at 0.5 µM [10]: 17 min
COc1ccc(-c2cc3nccc(-c4cc(OC)c(OC)c(OC)c4)n3n2)cc1N | 138 | 88 | 27 | 283 | 251 | –
COc1ccc(-c2cc3nccc(-c4cc(OC)c(OC)c(OC)c4)n3n2)cc1F | 545 | 3950 | 183 | 236 | 2840 | –
COc1cc(-c2ccnc3c(-c4c[nH]c5ccccc45)cnn23)cc(OC)c1OC | > 10000 | > 10000 | > 10000 | > 10000 | > 10000 | –
COc1cc(-c2cc3nccc(-c4c[nH]c5ccccc45)n3n2)cc(OC)c1OC | > 10000 | > 10000 | > 10000 | > 10000 | > 10000 | –
COc1cc(-c2ccnc3cc(-c4ccc5c(cnn5C)c4)nn23)cc(OC)c1OC | 233 | 1470 | 279 | 97 | 2440 | –
COc1cc(-c2ccnc3cc(-c4ccc5ccn(C)c5c4)nn23)cc(OC)c1OC | 829 | 657 | 74 | 187 | 1040 | –
COc1cc(-c2ccnc3cc(-c4ccc5c(ccn5C)c4)nn23)cc(OC)c1OC | 15 | 48 | 3 | 19 | 39 | Activity (MCF7 [11]): Active; half-life at 0.5 µM [9]: 7 min; IC50 [12]: 6700 nM; IC50 [13]: 5700 nM; IC50 [14]: 6700 nM; half-life at 0.5 µM [10]: 20 min; IC50 [15]: 6400 nM
